The list is not random: actives were taken first. Their share in the collection is about 2.3%.
TRPC4 agonist: TRPC4 (mouse) channel activation. Q9QUQ5. HEK293 TRPC4beta/mu-opioid, Fluo4 calcium fluorescence; stronger effect = higher value. B-score at 10 µM. actives 0.49% (n = 310,000). AID 2237;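 active = B-score above 5 SD of library B-scores, and initial fluorescence ratio not above library mean plus 5 SD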;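 note: positive B-score marks a calcium rise read as TRPC4 activation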
Target sequence (Q9QUQ5 whole entry, looked up): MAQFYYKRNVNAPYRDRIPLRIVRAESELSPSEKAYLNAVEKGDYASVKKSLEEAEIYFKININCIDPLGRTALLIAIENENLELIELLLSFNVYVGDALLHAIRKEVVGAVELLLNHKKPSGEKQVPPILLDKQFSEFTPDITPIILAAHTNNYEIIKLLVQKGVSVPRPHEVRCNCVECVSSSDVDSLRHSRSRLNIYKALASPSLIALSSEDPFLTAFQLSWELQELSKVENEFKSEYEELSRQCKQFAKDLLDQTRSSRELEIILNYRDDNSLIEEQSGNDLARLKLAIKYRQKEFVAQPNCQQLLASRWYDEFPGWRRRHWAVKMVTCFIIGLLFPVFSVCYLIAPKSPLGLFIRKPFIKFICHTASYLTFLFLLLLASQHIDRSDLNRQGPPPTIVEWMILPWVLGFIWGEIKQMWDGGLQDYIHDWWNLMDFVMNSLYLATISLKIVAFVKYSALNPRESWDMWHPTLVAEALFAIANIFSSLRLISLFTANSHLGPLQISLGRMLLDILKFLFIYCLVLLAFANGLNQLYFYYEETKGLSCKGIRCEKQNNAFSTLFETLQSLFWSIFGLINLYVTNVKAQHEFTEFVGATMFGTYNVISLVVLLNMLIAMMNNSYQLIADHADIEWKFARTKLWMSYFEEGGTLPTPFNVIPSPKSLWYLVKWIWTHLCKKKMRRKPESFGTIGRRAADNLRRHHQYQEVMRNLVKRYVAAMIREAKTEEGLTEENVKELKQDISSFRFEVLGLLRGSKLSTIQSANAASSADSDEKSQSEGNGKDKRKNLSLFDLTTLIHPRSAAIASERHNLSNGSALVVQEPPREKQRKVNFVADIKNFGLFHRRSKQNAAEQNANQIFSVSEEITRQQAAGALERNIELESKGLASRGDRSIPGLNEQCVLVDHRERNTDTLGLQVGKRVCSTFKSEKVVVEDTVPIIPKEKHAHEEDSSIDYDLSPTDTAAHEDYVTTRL
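Material: HEK293 stable line with TRPC4beta plus mu-opioid receptor; technique: Fluo4 calcium-sensitive dye fluorescence, kinetic, 1 Hz baseline; timing: Fluo4 dye loading 45 min at room temperature, 110 s recording; controls: assay buffer as low control, maximal DAMGO as high control; read-out: integrated baseline-normalised fluorescence ratio, converted to per-well B score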
TRPC6 inh: mouse TRPC6 channel inhibition; Q61143; HEK293-TRPC6, membrane potential dye, ACh-evoked depolarization; stronger effect = lower value; B-score at 10 µM; actives 1.1% (n = 310,000);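 active = B-score under library mean minus 3 SD, initial fluorescence not abnormally high, positive integrated signal ratio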;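 note: B-score derived from integrated fluorescence ratio over the kinetic read; more negative B-score means stronger inhibition of depolarization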
TRPC4 potent: TRPC4 (mouse) allosteric potentiation. Q9QUQ5. HEK293 TRPC4beta/mu-opioid, DAMGO EC20, Fluo-4 Ca2+ flux; stronger effect = higher value. B-score at 10 µM. actives 0.42% (n = 310,000). AID 2227;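 active = B-score of calcium response area above 5 SD of library B-scores, with initial fluorescence ratio within 5 SD of library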;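 note: B-score of integrated fluorescence ratio over time as area under calcium response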
TRPC6 act: activators of mouse TRPC6 channel; AID 2550; B-score at 10 µM; HEK293-TRPC6 membrane potential dye fluorescence; stronger effect = higher value; actives 0.13% (n = 310,000); Q61143;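 active = B-score of the integrated fluorescence ratio above library mean plus 3 SD, and starting fluorescence ratio within library mean plus 5 SD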;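 note: higher score means more depolarization so channel activation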
TRPC4 block: TRPC4 (mouse) channel inhibition; actives 0.39% (n = 300,000); AID 2247; Q9QUQ5; B-score at 10 µM; HEK293 TRPC4beta/mu-opioid, DAMGO-evoked Fluo4 calcium flux; stronger effect = lower value;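 active = B-score over 3 SD under the library average, no early fluorescence shift, positive overall ratio signal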
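Assay system: HEK293 cells with stable TRPC4beta plus mu-opioid receptor expression; Probe or stimulus: DAMGO in two steps, submaximal then maximal; Dosing: single-point compound dosing; Measured by: Fluo4 calcium-dye fluorescence, kinetic read; Read-out basis: B score from integrated Fluo4 fluorescence ratio.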
TRPC4 spec 2: mouse TRPC4 off-target activity of TRPC6 inhibitors, second screen; shares compounds with TRPC6 inh; actives 42% (n = 920); HEK293 TRPC4/MOR, membrane potential dye fluorescence; channel activated by saturating DAMGO dose; inhibition, % at 10 µM;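 active = compounds whose fluorescence signal differed from control wells by over 3 SD, either direction, in both duplicate plates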
TRPC4 spec: mouse TRPC4 off-target activity of TRPC6 inhibitors. shares compounds with TRPC6 inh. HEK293 TRPC4/mu-opioid, membrane potential fluorescence. activity change, negative = inhibition, % at 10 µM. actives 61% (n = 920). AID 2777;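 active = rise or fall in signal beyond 3 SD of buffer-only wells in both replicate plates, either sign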;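 note: integrated kinetic ratio of fluorescence range over baseline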
HEK293 MPD ctr 2-1: parental HEK293 nonspecific activity of TRPC6 inhibitors, second screen; shares compounds with TRPC6 inh; parental HEK293 membrane potential dye fluorescence; maximal acetylcholine challenge after compound addition; signal change vs control, % at 10 µM; actives 31% (n = 920); AID 2779;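 active = membrane potential signal moving either way by over 3 SD of the maximum-effect control, in both duplicate plates, meaning non-specific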
HEK293 MPD ctr-1: parental HEK293 nonspecific activity of TRPC6 inhibitors; shares compounds with TRPC6 inh; parental HEK293 membrane potential dye fluorescence; membrane potential signal change, % at 10 µM; actives 60% (n = 920);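 active = membrane potential signal shifting up or down by more than 3 SD of buffer-only wells, on both duplicate plates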
HEK293 MPD ctr-2: parental HEK293 nonspecific activity of TRPC6 modulators | shares compounds with TRPC6 inh | membrane potential dye fluorescence | membrane potential signal change, % at 10 µM | actives 51% (n = 2,400) | AID 488924;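 active = membrane potential signal moves up or down beyond 5 SD from buffer-only wells, on both duplicate plates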
HEK293 MPD ctr 2-2: second counter-screen for TRPC6 modulators: effect in parental HEK293 cells. shares compounds with TRPC6 inh. membrane potential dye fluorescence; after compound, maximal acetylcholine stimulation. inhibition, % at 10 µM. actives 14% (n = 2,400);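 active = membrane potential signal drops by more than 5 SD from the mean control signal, in both duplicate plates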;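 note: plate controls were acetylcholine ECmax control wells for no effect and buffer only wells for full effect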
TRPC4/MOR mod: tests whether TRPC6 modulators also affect mouse TRPC4. shares compounds with TRPC6 inh. HEK293 TRPC4/mu-opioid, membrane potential fluorescence. percent change from control (negative = decrease, positive = increase), % at 10 µM. actives 69% (n = 2,400). AID 488927;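 active = membrane potential signal moved up or down beyond 5 SD of buffer control wells, in both duplicate plates, actives on both sides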;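 note: plate controls were assay buffer wells for no effect and DAMGO maximal-effect wells for full effect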
TRPC4/MOR inh 2: second check of whether TRPC6 modulators also affect mouse TRPC4; HEK293 TRPC4/mu-opioid, membrane potential dye fluorescence; stimulated with maximal-effect DAMGO; inhibition, % at 10 µM; actives 55% (n = 2,400); shares compounds with TRPC6 inh; AID 488928;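 active = drop in membrane potential signal beyond 5 SD of the control wells in both duplicate plates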;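 note: TRPC4 counter screen for TRPC6 hits run under conditions tuned for TRPC6 not TRPC4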
TRPC6 inh conf: confirmation of mouse TRPC6 inhibitors; shares compounds with TRPC6 inh; HEK293-TRPC6, membrane potential dye, ACh-evoked depolarization; inhibition, % at 10 µM; actives 43% (n = 3,300); AID 488960;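 active = fluorescence ratio falls more than 5 SD below the full-stimulation control mean, in both duplicate runs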;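 note: integrated fluorescence ratio of peak minus minimum over baseline after agonist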
TRPC6 act conf: confirmation of mouse TRPC6 activators | shares compounds with TRPC6 inh | HEK293-TRPC6 membrane potential dye fluorescence, FDSS | activation, % at 10 µM | actives 11% (n = 2,800) | AID 488961;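 active = ratio signal rise beyond 5 SD above unstimulated control wells' mean, seen in both duplicate runs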;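 note: plate controls were buffer EC0 wells for no effect and acetylcholine ECmax response for full effect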
* hit, by the source's call; i = inactive; / = no result shown.

SMILES	TRPC4 agonist	TRPC6 inh	TRPC4 potent	TRPC6 act	TRPC4 block	TRPC4 spec 2	TRPC4 spec	HEK293 MPD ctr 2-1	HEK293 MPD ctr-1	TRPC6 inh conf	TRPC6 act conf	others
CCOC(=O)C1(CCOc2ccccc2)CCN(Cc2ccncc2)CC1	i	i	i	i	i	/	/	/	/	/	/
CCOC(=O)c1cccc(NC(=O)CC2Oc3ccccc3NC2=O)c1 (stereo not drawn)	i	-6*	i	i	i	/	/	/	/	i	i	HEK293 MPD ctr-2=i;HEK293 MPD ctr 2-2=i;TRPC4/MOR mod=i;TRPC4/MOR inh 2=i
O=C(CN1CC[n+]2c(-c3ccccc3)csc21)c1ccc(Br)cc1	i	i	i	i	i	/	/	/	/	/	/
CCOC(=O)c1c(-c2ccccc2)csc1NC(=O)/C(C#N)=C/c1ccc(O)c(OC)c1	i	i	i	35*	i	/	/	/	/	i	129%*	HEK293 MPD ctr-2=438%*;HEK293 MPD ctr 2-2=i;TRPC4/MOR mod=92%*;TRPC4/MOR inh 2=i
COc1ccc(CCN(C)CCCN2CC(c3ccccc3)CC2=O)cc1OC (stereo not drawn)	i	i	i	i	i	/	/	/	/	/	/
CC(C)(C)C(=O)Nc1cc(S(=O)(=O)N2CCCCC2)ccc1N1CCCCC1	i	-10*	i	16*	i	/	/	/	/	43%*	74%*	HEK293 MPD ctr-2=180%*;HEK293 MPD ctr 2-2=i;TRPC4/MOR mod=20%*;TRPC4/MOR inh 2=i
CCOC(=O)c1cn(CC)c2cc(N3CCN(C)CC3)c(F)cc2c1=O	i	i	i	i	i	/	/	/	/	/	/
Clc1ccc(-c2nc(NCCCN3CCOCC3)c3ccccc3n2)cc1	i	-6.7*	i	i	i	72%*	-24%*	i	-328%*	61%*	i
N#Cc1c(N)nc2c(c1-c1ccccc1)CCC2	i	i	i	i	i	/	/	/	/	/	/
CCNC(=S)N1CCN(S(=O)(=O)c2ccc(C)c(C)c2)CC1	i	-5.4*	i	i	i	/	/	/	/	i	/	HEK293 MPD ctr-2=i;HEK293 MPD ctr 2-2=i;TRPC4/MOR mod=i;TRPC4/MOR inh 2=i
COc1ccc(C2C3=C(CC(C)(C)CC3=O)Oc3ncn(CC(C)C)c(=N)c32)cc1 (stereo not drawn)	i	i	i	i	i	/	/	/	/	/	/
CCOC(=O)c1c(N2C(=O)CC(Sc3ccccc3C(=O)O)C2=O)sc2c1CCCC2 (stereo not drawn)	i	i	i	18*	i	/	/	/	/	i	120%*	HEK293 MPD ctr-2=147%*;HEK293 MPD ctr 2-2=i;TRPC4/MOR mod=8.0%*;TRPC4/MOR inh 2=i
CC[n+]1c(/C=C(/C)SC)sc2ccccc21	i	-7.5*	i	i	i	/	/	/	/	67%*	i	HEK293 MPD ctr-2=-275%*;HEK293 MPD ctr 2-2=82%*;TRPC4/MOR mod=-48%*;TRPC4/MOR inh 2=52%*
COc1cccc(NC(=O)C(NC2CCCC2)c2ccccc2)c1 (stereo not drawn)	i	-9.6*	i	i	i	i	12%*	245%*	9.7%*	i	/
Cc1cc(/C=C2\SC(=S)NC2=O)c(C)n1-c1cccc(O)c1	i	i	i	14*	i	/	/	/	/	i	174%*	HEK293 MPD ctr-2=568%*;HEK293 MPD ctr 2-2=i;TRPC4/MOR mod=85%*;TRPC4/MOR inh 2=45%*
CCOC(=O)c1ccc(NC(=S)NCCc2ccc(F)cc2)cc1	i	i	i	i	i	/	/	/	/	/	/
COc1ccc(NC(=O)C2CCN(S(=O)(=O)c3ccc(OC)c(OC)c3)CC2)cc1	i	i	i	i	i	/	/	/	/	/	/
CCN(CC)CCCNc1nc(-c2ccccc2)nc2ccccc12	i	-8.8*	i	i	i	40%*	-27%*	35%*	-355%*	76%*	i
Cc1cccn2c(=O)c3cc(C(=O)NCC4CCCO4)c(=N)n(CC4CCCO4)c3nc12 (stereo not drawn)	i	i	i	i	i	/	/	/	/	/	/
COCCN(C(=O)c1ccccc1F)c1nc(-c2ccc(OC)cc2)cs1	i	i	i	i	i	/	/	/	/	/	/
Nc1[nH]nc2nc(NCc3ccccc3)c3c(c12)CCN(Cc1ccccc1)C3	i	-5.4*	i	i	i	/	/	/	/	42%*	i	HEK293 MPD ctr-2=i;HEK293 MPD ctr 2-2=i;TRPC4/MOR mod=-16%*;TRPC4/MOR inh 2=49%*
CSc1nc(O)c(C(c2ccccc2Cl)c2c(O)nc(SC)[nH]c2=O)c(=O)[nH]1	i	i	i	i	i	/	/	/	/	/	/
CCOC(=O)c1cc(C)[nH]c1C	i	i	i	i	i	/	/	/	/	/	/
COc1cccc(CNC(=O)N[C@@H](C)C(=O)O)c1	i	i	i	i	i	/	/	/	/	/	/
O=C(CN1C2=NCCN2c2ccccc21)c1ccc(Br)cc1	i	-5.3*	i	i	i	/	/	/	/	38%*	i	HEK293 MPD ctr-2=i;HEK293 MPD ctr 2-2=i;TRPC4/MOR mod=i;TRPC4/MOR inh 2=72%*
O=C(O)c1cccc(S(=O)(=O)N2CCCC2)c1	i	i	i	i	i	/	/	/	/	/	/
CCOC(=O)c1c(-c2ccccc2)csc1NC(=O)/C(C#N)=C/c1ccc(OC)c(OC)c1	i	i	i	i	i	/	/	/	/	/	/
COCCCn1c(=N)c(C(=O)NCc2ccc3c(c2)OCO3)cc2c(=O)n3ccccc3nc21	i	-10*	i	i	i	64%*	-12%*	30%*	i	i	i

Compound activity deposited in PubChem BioAssay by Johns Hopkins Ion Channel Center.
